Assay results reported in ChEMBL document CHEMBL1156901, “Novel matrix metalloproteinase inhibitors derived from quinoxalinone scaffold (Part I)” (Bioorg Med Chem, 2010).
Active and inactive are the calls of the source. The rule behind the calls is not given here.

What was measured:
[1] = target: 72 kDa type IV collagenase (Homo sapiens, UniProt P08253); test: Inhibition of MMP2
Method in brief: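 Gelatinase A (MMP-2) with succinylated gelatin substrate and inhibitor in 50 mM sodium borate, pH 8.5, incubated 30 min at 37 °C. 0.03% trinitrobenzenesulfonic acid then added for a further 20 min. Absorbance read at 450 nm.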

[2] = target: Aminopeptidase N (Sus scrofa) (UniProt P15145); test: Inhibition of APN assessed as substrate hydrolysis by UV/vis spectrophotometer
SK-OV-3 = test: Antiproliferative activity against human SKOV3 cells after 48 hrs by MTT assay; assay type: functional, cell-based; conditions: SK-OV-3, 48 h
Method in brief: (§1)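 RPMI1640 with 10% FBS, 37 °C, 5% CO2. Cells seeded at 10,000 per well and grown 4 h in complete medium. Compound added at 1600, 800, 400, 200 or 100 µg/ml for 48 h. 0.5% MTT then added for 4 h, formazan dissolved in DMSO over 15 min, OD read at 570 nm. IC50 taken as concentration giving 50% growth inhibition.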

HL-60 = test: Antiproliferative activity against human HL60 cells after 48 hrs by MTT assay; assay type: functional, cell-based; method in brief: as §1
K562 = test: Antiproliferative activity against human K562 cells after 48 hrs by MTT assay; assay type: functional, cell-based; method in brief: as §1

Sequence of Aminopeptidase N (Sus scrofa) (P15145 whole entry, looked up): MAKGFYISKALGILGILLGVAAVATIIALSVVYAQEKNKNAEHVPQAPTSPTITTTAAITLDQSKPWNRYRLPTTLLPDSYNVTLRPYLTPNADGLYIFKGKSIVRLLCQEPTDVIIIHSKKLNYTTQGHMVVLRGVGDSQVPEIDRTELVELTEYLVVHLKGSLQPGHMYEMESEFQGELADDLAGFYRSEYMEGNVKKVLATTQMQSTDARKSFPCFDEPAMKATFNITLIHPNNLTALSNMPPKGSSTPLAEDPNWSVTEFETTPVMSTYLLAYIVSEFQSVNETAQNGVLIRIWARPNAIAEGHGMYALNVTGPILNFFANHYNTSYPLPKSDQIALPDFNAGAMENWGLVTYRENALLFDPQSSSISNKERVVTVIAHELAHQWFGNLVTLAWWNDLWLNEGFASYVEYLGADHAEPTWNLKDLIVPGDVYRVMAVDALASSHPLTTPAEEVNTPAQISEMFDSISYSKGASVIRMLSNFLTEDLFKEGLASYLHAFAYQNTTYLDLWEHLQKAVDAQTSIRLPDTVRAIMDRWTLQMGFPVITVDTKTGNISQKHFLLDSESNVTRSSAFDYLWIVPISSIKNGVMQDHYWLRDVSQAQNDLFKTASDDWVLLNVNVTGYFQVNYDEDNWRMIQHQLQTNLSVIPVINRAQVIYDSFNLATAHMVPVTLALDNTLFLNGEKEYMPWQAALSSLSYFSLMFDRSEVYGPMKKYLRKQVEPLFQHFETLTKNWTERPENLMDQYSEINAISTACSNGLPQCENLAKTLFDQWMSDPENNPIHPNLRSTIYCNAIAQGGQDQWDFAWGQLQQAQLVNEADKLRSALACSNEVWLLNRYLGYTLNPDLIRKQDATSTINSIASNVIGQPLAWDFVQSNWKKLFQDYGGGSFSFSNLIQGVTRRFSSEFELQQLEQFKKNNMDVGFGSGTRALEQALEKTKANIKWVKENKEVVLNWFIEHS
Sequence of 72 kDa type IV collagenase (P08253 whole entry): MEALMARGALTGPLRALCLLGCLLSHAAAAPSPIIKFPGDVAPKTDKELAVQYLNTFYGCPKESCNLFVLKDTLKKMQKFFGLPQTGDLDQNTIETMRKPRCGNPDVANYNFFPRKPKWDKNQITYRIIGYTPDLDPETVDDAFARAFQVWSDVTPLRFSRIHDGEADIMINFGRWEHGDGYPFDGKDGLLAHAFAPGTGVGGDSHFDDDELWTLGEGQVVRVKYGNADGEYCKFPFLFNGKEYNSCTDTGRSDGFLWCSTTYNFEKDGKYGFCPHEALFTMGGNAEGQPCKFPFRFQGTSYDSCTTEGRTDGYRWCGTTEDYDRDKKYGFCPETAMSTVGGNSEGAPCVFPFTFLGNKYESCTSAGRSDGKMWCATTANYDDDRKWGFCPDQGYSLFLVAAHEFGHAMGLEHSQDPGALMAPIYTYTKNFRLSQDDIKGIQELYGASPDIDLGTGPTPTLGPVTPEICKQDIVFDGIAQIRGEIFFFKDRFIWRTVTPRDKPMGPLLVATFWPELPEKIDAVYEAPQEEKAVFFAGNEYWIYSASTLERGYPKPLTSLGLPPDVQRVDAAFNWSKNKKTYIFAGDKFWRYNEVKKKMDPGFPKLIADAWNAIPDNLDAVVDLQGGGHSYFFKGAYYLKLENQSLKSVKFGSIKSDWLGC

Row | IC50 [1] [µM] | IC50 [2] | IC50 (SK-OV-3) [µM] | SMILES | Activity (HL-60) | Activity (K562)
1 | 1750 | Not Active | – | COC(=O)C(CC(C)C)NC(=O)[C@@H](Cc1ccccc1)NC(=O)Cn1c(=O)c(C)nc2ccccc21 (stereo not given in full) | – | –
2 | 37.3 | Not Active | – | Cc1ccccc1NC(=O)[C@H](Cc1ccccc1)NC(=O)Cn1c(=O)c(C)nc2ccccc21 | – | –
3 | 1360 | Not Active | – | Cc1nc2ccccc2n(CC(=O)N[C@@H](Cc2ccccc2)C(=O)Nc2ccc(F)c(Cl)c2)c1=O | – | –
4 | 56.6 | Not Active | – | CCCNC(=O)[C@H](Cc1ccccc1)NC(=O)Cn1c(=O)c(C)nc2ccccc21 | – | –
5 | 58.1 | Not Active | – | Cc1nc2ccccc2n(CC(=O)N[C@@H](Cc2ccccc2)C(=O)Nc2ccccc2)c1=O | – | –
6 | 9430 | Not Active | – | Cc1nc2ccccc2n(CC(=O)N[C@@H](Cc2ccccc2)C(=O)NC(C)C)c1=O | – | –
7 | 106 | Not Active | – | CCCCNC(=O)[C@H](Cc1ccccc1)NC(=O)Cn1c(=O)c(C)nc2ccccc21 | – | –
8 | 30 | Not Active | – | Cc1nc2ccccc2n(CC(=O)N[C@@H](Cc2ccccc2)C(=O)Nc2cccnc2)c1=O | – | –
9 | 624 | Not Active | – | Cc1nc2ccccc2n(CC(=O)N[C@@H](Cc2ccccc2)C(=O)Nc2ccc(Cl)cc2)c1=O | – | –
10 | 105 | Not Active | – | CCN(CC)C(=O)[C@H](Cc1ccccc1)NC(=O)Cn1c(=O)c(C)nc2ccccc21 | – | –
11 | 124 | Not Active | – | Cc1nc2ccccc2n(CC(=O)N[C@@H](Cc2ccccc2)C(=O)Nc2ccc(F)cc2)c1=O | – | –
12 | 5.6 | Not Active | 210 | COc1ccc(/C=C/C(=O)N2C[C@@H](NC(=O)c3cccnc3)C[C@H]2C(=O)NO)cc1OC | – | –
13 | 2000 | Not Active | – | Cc1nc2ccccc2n(CC(=O)N[C@@H](Cc2ccccc2)C(=O)Nc2ccc(Br)cc2)c1=O | – | –
14 | 11500 | Not Active | – | COC(=O)CCCCCNC(=O)[C@H](Cc1ccccc1)NC(=O)Cn1c(=O)c(C)nc2ccccc21 | – | –
15 | 24.2 | Not Active | – | Cc1nc2ccccc2n(CC(=O)N[C@@H](Cc2ccccc2)C(=O)Nc2ccc(F)c(F)c2)c1=O | – | –
16 | 6460 | Not Active | – | Cc1cccc(NC(=O)[C@H](Cc2ccccc2)NC(=O)Cn2c(=O)c(C)nc3ccccc32)c1 | – | –
17 | 10.5 | Not Active | 1980 | Cc1ccc(NC(=O)[C@H](Cc2ccccc2)NC(=O)Cn2c(=O)c(C)nc3ccccc32)cc1 | inactive | inactive
18 | 2760 | Not Active | – | COC(=O)CCCNC(=O)[C@H](Cc1ccccc1)NC(=O)Cn1c(=O)c(C)nc2ccccc21 | – | –
19 | 26.2 | Not Active | 3020 | Cc1nc2ccccc2n(CC(=O)N[C@@H](Cc2ccccc2)C(=O)Nc2ccc(Cl)c(Cl)c2)c1=O | inactive | inactive
